From PubChem
SKN-1 block: suppressors of acrylamide-induced Pgst-4::GFP reporter in worms, primary screen, SKN-1 inhibitor project, whole organism, uHTS, GFP/RFP fluorescence ratio, strain VP596; C. elegans VP596 Pgst-4::GFP/RFP ratio, 24 h; inhibition, % at 21.8 µM; actives 0.49% (n = 360,000); AID 624304, 2012;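 active = interference check ratio from 0.5 to 1.5 plus GFP to RFP signal ratio inhibition reaching or exceeding a fixed threshold, cut at about 30% in these data, passing the limit was not always enough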
PABP FP inh: PABP poly(A) RNA binding inhibitors, primary screen, biochemical, fluorescence polarization, uHTS; Polyadenylate-binding protein 1 (Homo sapiens), P11940; calls only at 35 µM; actives 1% (n = 290,000);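 also: calls also rest on retests at 20 µM and on dose response follow-up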
eIF4H FP inh: human eIF4H binding inhibitors, primary screen, translation initiation inhibitor project, biochemical, uHTS, fluorescence polarization; inhibition, % at 35 µM; Eukaryotic translation initiation factor 4H (Homo sapiens), Q15056; AID 2012, 2009; eIF4H fluorescence polarization binding assay; actives 0.94% (n = 290,000);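 also: calls also rest on retests at 20 µM and on dose response follow-up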
MLLE-PAM2 inh: inhibitors of PABP1 MLLE–PAM2 peptide binding, primary screen, biochemical, fluorescence polarization, FITC-PAM2, GST-MLLE | Polyadenylate-binding protein 1 (Homo sapiens), P11940 | inhibition, % at 20 µM | actives 0.36% (n = 360,000) | AID 588489, 2011; in the data active = inhibition above about 35%, passing the limit was not always enough;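 also: plate controls were DMSO wells with GST-MLLE for no effect and wells lacking GST-MLLE protein for full effect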
MT1-MMP act inh: blockers of MT1-MMP proenzyme processing, primary screen, HT1080 RFP-PRO-GFP cells, GFP/RFP fluorescence | GFP/RFP ratio fluorescence, overnight; percent of plate control window, DMSO zero | GFP/RFP ratio change, % at 20 µM | actives 0.061% (n = 360,000);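 active = GFP/RFP ratio change of at least 30% with cell ATP level not reduced by more than half and red fluorescence within 50% of control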
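Compound: 20 µM single dose, 1% DMSO / System: HT1080 RFP-PRO-GFP cells / Controls: DMSO and RFP-L50D-GFP cell wells / Read-out basis: GFP/RFP fluorescence ratio / Schedule: overnight compound exposure at 37 °C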
The depositor's hits bear a star; i = inactive; ? = inconclusive; · = not tested or not shown; + = active, no number. The list is not random: actives were taken first. Their share in the collection is about 1.8%. Unless noted, no rule for the calls is given here.

SMILES | SKN-1 block | PABP FP inh | eIF4H FP inh | MLLE-PAM2 inh | MT1-MMP act inh
COc1ccc(C(N)CCc2ccc(C)o2)cc1 (stereo unspecified) | 20 | + | 87 | -34 | -8
O=C(c1ccc(N2CCN(C(=O)c3ccc(F)cc3F)CC2)cc1)c1cccc(F)c1 | -1 | i | -2 | -13 | 4
Cc1cc(F)ccc1S(=O)(=O)N1CCCOC1CNC(=O)C(=O)NCc1ccc2c(c1)OCO2 (stereo unspecified) | 37* | i | 7 | 0 | 2
CCC(C(=O)N1CCOCC1)n1c2ccccc2c2nc(=O)cc(C)n21 (stereo unspecified) | -29 | i | -4 | -1 | 0
C/C(=N\Nc1ccc([N+](=O)[O-])cc1)c1cc2ccccc2o1 | 27 | i | 57* | -136 | -128
CCOC(=O)C1Nc2ccc(Br)cc2C2C=CCC12 (stereo unspecified) | 4 | i | 19 | 2 | 0
C[N+]1(CC2COC3(CCCCC3)O2)CCCC1 (stereo unspecified) | 12 | i | 9 | -112 | 1
O=C(Nc1ccc(Cl)cc1Cl)c1ccc(Br)o1 | 36* | i | 6 | -8 | 1
O=S(=O)(c1ccc(Cl)cc1)n1ccc(-c2cccc(OCc3c(F)cccc3Cl)c2)n1 | 4 | i | -5 | 2 | -3
CC(=O)c1nnn(-c2ccc([N+](=O)[O-])cc2)c1C | 8 | i | + | 8 | -4
Oc1ccccc1C=Nc1ccccc1-c1nc2ccccc2[nH]1 | 0 | + | 5.7* | -9 | 11
CO[C@@H]1CN(C)C(=O)c2cc(NC(=O)Nc3cc(F)ccc3F)ccc2OC[C@H](C)N(C(=O)c2cnccn2)C[C@@H]1C | 8 | · | · | · | -1
CCn1c2ccc(C)cc2c2n[nH]c(=S)nc21 | 6 | i | 1 | 20 | ·
O=C1C(Cl)=C(N2CCCCCC2)C(=O)N1c1ccc(Cl)cc1 | 6 | i | 1 | -8 | 0
Cc1ccc2cc(C3CC(c4ccco4)=NN3C(=O)CCC(=O)O)c(Cl)nc2c1 (stereo unspecified) | -5 | + | ? | 12 | 0
Cc1sc2ccc3sccc3c2[n+]1C | 3 | + | 7 | -34 | -4
Clc1ccc(-c2csc(Nc3cccnc3)n2)cc1 | 10 | i | -1 | 1 | 0
CN(C)c1ncc(C2=C(Cl)C(=O)C(N3CCCC3)=C(Cl)C2=O)s1 | 4 | · | · | 41* | 7
O=C(/C=C/c1ccccc1)NC(=S)NNC(=O)c1cccnc1 | 36* | i | 11 | -5 | 5
O=C(NCc1ccccc1)C1C(=O)Nc2ccccc2C(=O)N1c1ccc2c(c1)OCCO2 (stereo unspecified) | -4 | · | · | · | -5
COc1ccc2oc(C(F)(F)C(F)(F)F)cc(=O)c2c1 | 14 | i | -10 | 9 | 6
CCC1CCCCN1CCCNS(=O)(=O)c1ccc2c(c1)oc(=O)n2C (stereo unspecified) | 9 | + | 67 | -6 | -21
COC(=O)c1ccc(C(=O)OC)c(NC(=O)CSc2n[nH]c(N)n2)c1 | 5 | · | · | -11 | 2
FC(F)(F)C(F)(F)C(F)(F)c1nc2nc(Cl)c(Cl)nc2[nH]1 | 20 | · | · | 49* | -9
Cc1ccc(-n2c(C)cc(-c3csc(N)n3)c2C)cc1 | 6 | i | ? | -4 | -2
SMILES | SKN-1 block | PABP FP inh | eIF4H FP inh | MLLE-PAM2 inh | MT1-MMP act inh
COc1cccc(-c2ncc3ccccc3c2COC(=O)CCC(=O)O)c1 | 21 | · | · | 7 | 0
CCOc1ccc(N=Cc2ccc([N+](=O)[O-])cc2)c(O)c1 | 21 | · | · | 5 | 2
CNC(=O)c1c(NC(=O)c2ccc(N3C(=O)CCC3=O)cc2)sc2c1CCCC2 | 9 | i | 12 | 2 | -1
C#CCSc1nnc(-c2cccc3ccccc23)o1 | 82* | · | · | -113 | 6
O=C(c1ccc2nc(-c3ccco3)c(-c3ccco3)nc2c1)N1CCN(c2ccccc2)CC1 | 0 | + | 94* | 22 | 2
CCN(CC(=O)NCc1ccc(Cl)cc1)C(=O)CNS(=O)(=O)c1ccc(NC(C)=O)cc1 | 8 | i | 4 | 41* | -1
CC(=O)Nc1ccc(-c2ccccc2)s1 | -11 | + | 69 | -139 | 2
O=C(COc1ccccc1)Nc1nnc(-c2ccco2)o1 | 21 | + | 56 | 4 | -8
C[C@H](CO)N1C[C@H](C)[C@@H](CN(C)C(=O)Nc2ccc3c(c2)OCO3)Oc2c(NC(=O)c3ccncc3)cccc2C1=O | 4 | · | · | -23 | -2
CNC(=O)c1ccc(CN(C)C(=O)c2cccc(S(=O)(=O)N3CCc4ccccc4C3)c2)cc1 | 2 | · | · | -5 | -5
COc1ccccc1-n1c(N)c(C(N)=O)sc1=S | 6 | i | 1 | 41* | -2
O=C(COc1ccc(S(=O)(=O)NCc2ccccc2)cc1)NCc1cccnc1 | -4 | i | 3 | 1 | 5
O=C(NNC(=O)c1cc(S(=O)(=O)N2CCOCC2)ccc1Cl)c1ccc(F)cc1 | 2 | · | · | 7 | 1
CC(=O)c1ccc(N2CCN(C(=O)c3ccc(S(=O)(=O)NCc4ccco4)cc3)CC2)cc1 | 23 | · | · | -1 | 6
O=C(NC(=S)Nc1ccc(S(=O)(=O)N2CCCC2)cc1)C1CC1 | -7 | + | -8 | 14 | 2
Cc1ccc(-c2nc(N)sc2CC(=O)OCC(=O)NCCC(C)C)cc1 | 6 | i | 119* | 0 | -12
Cc1ccc2c(c1)N(C)/C(=C/c1cccc[n+]1CCO)S2 | -7 | + | -2 | -133 | -50
Cc1ccc(-c2nn(-c3ccccc3)cc2/C=C/C(=O)O)o1 | -6 | i | -6 | 27 | 6
Cc1[nH]c2ccccc2c1SCc1ccccc1 | 40* | i | -4 | 10 | 0
CCOC(=O)c1sc(=S)n(C)c1NC(=O)c1ccc(OC)cc1 | -1 | i | -9 | 31 | 0
C/C(=N\NS(=O)(=O)c1ccc(C)c([N+](=O)[O-])c1)c1cc2ccccc2o1 | -23 | i | -11 | 16 | ·
CC(C)=CCc1c(O)ccc2c1OC(c1ccc(O)c(O)c1)CC2=O (stereo unspecified) | 24 | i | 9 | -19 | -21
